Measurements reported in ChEMBL document CHEMBL1130826, “Novel constrained CCK-B dipeptoid antagonists derived from pipecolic acid” (Bioorg Med Chem Lett, 1998).

Experiments:
[1] = biological target: T1, Gastrin/cholecystokinin type B receptor (Rattus norvegicus, UniProt P30553); assay: Capacity to inhibit [3H]-p CCK 8 binding to membrane preparations of CHO cells transfected with the rat CCK-B receptor; format: cell membranes
T1 sequence (P30553 whole entry): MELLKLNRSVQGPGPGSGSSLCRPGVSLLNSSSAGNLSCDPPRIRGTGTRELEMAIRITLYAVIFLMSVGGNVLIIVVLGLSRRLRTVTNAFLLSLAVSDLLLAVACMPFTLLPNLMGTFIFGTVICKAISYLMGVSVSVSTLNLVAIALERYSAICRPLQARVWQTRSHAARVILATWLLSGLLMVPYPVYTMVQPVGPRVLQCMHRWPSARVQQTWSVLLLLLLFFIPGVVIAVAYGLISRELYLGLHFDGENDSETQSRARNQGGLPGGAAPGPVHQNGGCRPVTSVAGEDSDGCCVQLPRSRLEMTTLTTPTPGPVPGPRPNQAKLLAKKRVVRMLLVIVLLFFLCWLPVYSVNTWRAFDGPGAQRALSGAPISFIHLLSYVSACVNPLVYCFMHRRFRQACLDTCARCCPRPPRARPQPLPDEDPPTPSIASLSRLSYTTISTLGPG
In short: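 Ki from displacement of [3H]pCCK8 bound to membranes of CHO cells stably transfected with the rat CCK-B receptor.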

[2] = biological target: T2, Cholecystokinin receptor type A (Cavia porcellus, UniProt Q63931); assay: Binding affinity against CCK-A receptor in guinea pig pancreatic membranes; format: cell membranes
T2 sequence (Q63931 whole entry): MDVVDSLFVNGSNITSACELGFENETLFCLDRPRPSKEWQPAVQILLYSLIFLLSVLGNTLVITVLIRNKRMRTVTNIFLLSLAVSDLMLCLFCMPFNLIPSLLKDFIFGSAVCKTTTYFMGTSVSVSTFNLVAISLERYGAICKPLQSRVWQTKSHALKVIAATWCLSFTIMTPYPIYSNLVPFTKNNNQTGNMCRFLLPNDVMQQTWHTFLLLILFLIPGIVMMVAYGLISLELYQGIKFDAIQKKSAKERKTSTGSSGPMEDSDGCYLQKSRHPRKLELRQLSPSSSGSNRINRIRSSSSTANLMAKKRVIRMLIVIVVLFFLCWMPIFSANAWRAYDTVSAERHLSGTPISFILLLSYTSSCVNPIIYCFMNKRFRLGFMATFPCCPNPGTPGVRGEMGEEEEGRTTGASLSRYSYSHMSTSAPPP
In short: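 Ki from displacement of [3H]pCCK8 bound to guinea-pig pancreatic membranes (CCK-A receptor).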

[3] = biological target: T1, Gastrin/cholecystokinin type B receptor; assay: Inhibitory activity against CCK-B receptor

SMILES | Ki [1] | Ki [2] | IC50 [3]
CC(Cc1c[nH]c2ccccc12)(NC(=O)OC1[C@H]2C[C@@H]3C[C@@H](C[C@H]1C3)C2)C(=O)N1CCC(C(=O)c2ccccc2)CC1 (stereo partly drawn) | 3400 nM | 1700 nM | –
C[C@](Cc1c[nH]c2ccccc12)(NC(=O)OC1C2CC3CC(C2)CC1C3)C(=O)N1CC[C@H](Oc2ccc(Cl)cc2Cl)C[C@H]1C(=O)O (stereo partly drawn) | 791 nM | – | –
C[C@](Cc1c[nH]c2ccccc12)(NC(=O)OC1C2CC3CC(C2)CC1C3)C(=O)N1CC[C@H](Oc2ccc(Cl)cc2Cl)C[C@@H]1C(=O)O (stereo partly drawn) | 175 nM | 3720 nM | –
COC(=O)[C@H]1C[C@@H](Oc2ccc(Cl)cc2Cl)CCN1C(=O)[C@@](C)(Cc1c[nH]c2ccccc12)NC(=O)OC1C2CC3CC(C2)CC1C3 (stereo partly drawn) | 1540 nM | – | –
C[C@](Cc1c[nH]c2ccccc12)(NC(=O)OC1C2CC3CC(C2)CC1C3)C(=O)N1C[C@H](OCc2ccccc2)C[C@@H]1C(=O)O (stereo partly drawn) | 24 nM | – | –
C[C@](Cc1c[nH]c2ccccc12)(NC(=O)OC1C2CC3CC(C2)CC1C3)C(=O)N1CC[C@@H](Oc2ccc(Cl)cc2Cl)C[C@@H]1C(=O)O (stereo partly drawn) | 789 nM | – | –
C[C@@](Cc1c[nH]c2ccccc12)(NC(=O)OC1C2CC3CC(C2)CC1C3)C(=O)N1CC[C@H](Oc2ccc(Cl)cc2Cl)C[C@@H]1C(=O)O (stereo partly drawn) | 812 nM | – | –
C[C@@](Cc1c[nH]c2ccccc12)(NC(=O)OC1C2CC3CC(C2)CC1C3)C(=O)N1CC[C@H](Oc2ccc(Cl)cc2Cl)C[C@H]1C(=O)O (stereo partly drawn) | 1680 nM | 1060 nM | 217 nM
C[C@@](Cc1c[nH]c2ccccc12)(NC(=O)OC1C2CC3CC(C2)CC1C3)C(=O)N1CC[C@@H](Oc2ccc(Cl)cc2Cl)C[C@H]1C(=O)O (stereo partly drawn) | 896 nM | – | –

The remaining lines, values ahead:

Ki [1] | Ki [2] | IC50 [3] | SMILES
– | 1060 nM | – | C[C@](Cc1c[nH]c2ccccc12)(NC(=O)OC1C2CC3CC(C2)CC1C3)C(=O)N(CCc1ccc(Cl)cc1)CC(=O)O (stereo partly drawn)
15.3 nM | 751 nM | 37.4 nM | C[C@](Cc1c[nH]c2ccccc12)(NC(=O)OC1C2CC3CC(C2)CC1C3)C(=O)N1C[C@H](Oc2ccc(Cl)cc2Cl)C[C@@H]1C(=O)O (stereo partly drawn)
18.6 nM | – | 389 nM | C[C@](Cc1c[nH]c2ccccc12)(NC(=O)OC1C2CC3CC(C2)CC1C3)C(=O)N1C[C@H](Oc2ccc(F)cc2F)C[C@@H]1C(=O)O (stereo partly drawn)
543 nM | – | – | C[C@](Cc1c[nH]c2ccccc12)(NC(=O)OC1C2CC3CC(C2)CC1C3)C(=O)N1CC[C@@H](Oc2ccc(Cl)cc2Cl)C[C@H]1C(=O)O (stereo partly drawn)
32.7 nM | – | 507 nM | C[C@](Cc1c[nH]c2ccccc12)(NC(=O)OC1C2CC3CC(C2)CC1C3)C(=O)N1C[C@H](Oc2ccc([N+](=O)[O-])cc2)C[C@@H]1C(=O)O (stereo partly drawn)
1040 nM | – | – | CC(Cc1c[nH]c2ccccc12)(NC(=O)OC1C2CC3CC(C2)CC1C3)C(=O)N1CC[C@@H](Oc2ccc(Cl)cc2Cl)C[C@@H]1C(=O)O (single isomer, unassigned)
